ChEMBL document CHEMBL3352508, “Discovery and early clinical development of 2-{6-[2-(3,5-dichloro-4-pyridyl)acetyl]-2,3-dimethoxyphenoxy}-N-propylacetamide (LEO 29102), a soft-drug inhibitor of phosphodiesterase 4 for topical treatment of atopic dermatitis” (J Med Chem, 2014)
Converted amounts (≈) assume the structure as drawn.

What was measured:
[1] = molecular target: 3',5'-cyclic-AMP phosphodiesterase 4D (Homo sapiens, UniProt Q08499); test: Inhibition of human recombinant PDE4D after 1 hr by SPA in presence of radioactively labeled cAMP
Sequence of 3',5'-cyclic-AMP phosphodiesterase 4D (Q08499 whole entry): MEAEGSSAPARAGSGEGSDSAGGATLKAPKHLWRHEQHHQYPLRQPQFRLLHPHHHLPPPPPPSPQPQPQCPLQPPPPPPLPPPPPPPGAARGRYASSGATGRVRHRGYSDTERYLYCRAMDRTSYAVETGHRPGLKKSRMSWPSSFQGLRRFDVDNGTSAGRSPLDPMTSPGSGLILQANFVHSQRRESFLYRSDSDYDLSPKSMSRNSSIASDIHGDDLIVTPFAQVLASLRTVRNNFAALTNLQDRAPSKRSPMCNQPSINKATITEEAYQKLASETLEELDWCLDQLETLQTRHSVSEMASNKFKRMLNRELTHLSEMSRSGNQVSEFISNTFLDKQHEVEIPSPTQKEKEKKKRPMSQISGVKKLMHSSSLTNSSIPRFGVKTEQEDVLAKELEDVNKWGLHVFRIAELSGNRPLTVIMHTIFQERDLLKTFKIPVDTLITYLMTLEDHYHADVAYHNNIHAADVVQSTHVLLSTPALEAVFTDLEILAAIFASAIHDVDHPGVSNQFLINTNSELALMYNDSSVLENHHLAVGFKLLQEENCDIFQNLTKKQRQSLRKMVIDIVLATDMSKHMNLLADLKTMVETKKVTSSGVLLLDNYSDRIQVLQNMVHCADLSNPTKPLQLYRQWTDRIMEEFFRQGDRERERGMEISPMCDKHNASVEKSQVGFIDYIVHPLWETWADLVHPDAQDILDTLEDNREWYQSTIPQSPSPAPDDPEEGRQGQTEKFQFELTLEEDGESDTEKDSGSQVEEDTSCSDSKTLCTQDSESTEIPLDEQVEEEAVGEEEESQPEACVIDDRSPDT
Method in brief: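 Recombinant human PDE4D (NM_006203) incubated 1 h with test compound up to 10 μM, 1 × 10⁻⁵ M cAMP and 0.021 MBq radiolabelled cAMP tracer. Substrate cleavage read by binding of AMP product to SPA beads. IC₅₀ is the molar concentration giving 50% inhibition of cleavage relative to controls, reported as a range.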

PBMC = test: Inhibition of LPS-induced TNFalpha release in human PBMC preincubated for 30 mins before LPS stimulation measured after 18 hrs by TR-FRET assay; format: functional, cell-based
Method in brief: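 PBMCs isolated from buffy coats (blood diluted 1:1 with saline, Lymphoprep). Supernatant TNF-α measured by TR-FRET (665/620 nm). IC₅₀ taken from inhibition curves, with LPS-stimulated and unstimulated wells as controls.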

Mus musculus [2] = test: Antiinflammatory activity in topical allergic contact dermatitis mouse model assessed as inhibition of TNFalpha in tissue at 0.003 mg administered topically; format: functional
Mustela putorius furo = test: Toxicity in ferret assessed as emesis at 0.01 mg/kg, iv measured up to 2 hrs post dose; format: organism-based; set-up: dose 0.01 mg/kg, route intravenous; details: in vivo
Method in brief: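 Ferrets received the compound intravenously, with vehicle-dosed controls. Animals were caged and watched for 2 h, counting emetic episodes and prodromic signs (nausea). Recorded: number of ferrets retching and vomiting, latency to first retch and first vomit, and numbers of retches and vomits.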

Mus musculus [3] = test: Antiinflammatory activity in topical allergic contact dermatitis mouse model assessed as inhibition of TNFalpha in tissue compound administered topically; format: functional, organism-based
Mus musculus [4] = test: Antiinflammatory activity in topical allergic contact dermatitis mouse model assessed as inhibition of TNFalpha in tissue at 0.001 mg administered topically; format: functional
Mus musculus [5] = test: Antiinflammatory activity in topical allergic contact dermatitis mouse model assessed as inhibition of TNFalpha in tissue at 0.01 mg administered topically; format: functional
Mus musculus [6] = test: Antiinflammatory activity in topical allergic contact dermatitis mouse model assessed as inhibition of TNFalpha in tissue at 0.1 mg administered topically; format: functional
[7] = molecular target: Phosphodiesterase 1 (Homo sapiens) (UniProt P54750+Q01064+Q14123); test: Inhibition of PDE1 (unknown origin) at 1 uM; format: protein assay
[8] = molecular target: cGMP-dependent 3',5'-cyclic phosphodiesterase (Homo sapiens) (UniProt O00408); test: Inhibition of PDE2 (unknown origin) at 1 uM
[9] = molecular target: Phosphodiesterase 3 (Homo sapiens) (UniProt Q14432+Q13370); test: Inhibition of PDE3 (unknown origin) at 1 uM; format: protein assay
[10] = molecular target: High affinity cGMP-specific 3',5'-cyclic phosphodiesterase 9A (Homo sapiens) (UniProt O76083); test: Inhibition of PDE9 (unknown origin) at 1 uM
Sequence of High affinity cGMP-specific 3',5'-cyclic phosphodiesterase 9A (Homo sapiens) (O76083 whole entry): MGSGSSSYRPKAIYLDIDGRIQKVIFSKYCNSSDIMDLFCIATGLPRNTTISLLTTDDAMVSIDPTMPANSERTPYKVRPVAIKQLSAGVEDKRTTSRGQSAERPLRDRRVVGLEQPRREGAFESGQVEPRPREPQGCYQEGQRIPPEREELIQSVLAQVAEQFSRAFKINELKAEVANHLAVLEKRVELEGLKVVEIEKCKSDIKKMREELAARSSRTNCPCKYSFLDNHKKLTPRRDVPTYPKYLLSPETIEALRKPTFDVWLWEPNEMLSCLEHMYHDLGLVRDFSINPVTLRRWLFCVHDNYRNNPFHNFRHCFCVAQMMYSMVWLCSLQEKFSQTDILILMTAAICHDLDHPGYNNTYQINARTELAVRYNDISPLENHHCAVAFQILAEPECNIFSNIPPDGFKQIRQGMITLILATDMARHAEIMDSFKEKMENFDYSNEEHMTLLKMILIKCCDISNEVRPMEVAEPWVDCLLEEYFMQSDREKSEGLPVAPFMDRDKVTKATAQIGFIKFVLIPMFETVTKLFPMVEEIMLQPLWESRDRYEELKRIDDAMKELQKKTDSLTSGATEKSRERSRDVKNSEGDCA

[11] = molecular target: cGMP-specific 3',5'-cyclic phosphodiesterase (Homo sapiens) (UniProt O76074); test: Inhibition of PDE5 (unknown origin) at 1 uM
[12] = molecular target: High affinity 3',5'-cyclic-AMP phosphodiesterase 7A (Homo sapiens) (UniProt Q13946); test: Inhibition of PDE7 (unknown origin) at 1 uM
Sequence of High affinity 3',5'-cyclic-AMP phosphodiesterase 7A (Homo sapiens) (Q13946 whole entry): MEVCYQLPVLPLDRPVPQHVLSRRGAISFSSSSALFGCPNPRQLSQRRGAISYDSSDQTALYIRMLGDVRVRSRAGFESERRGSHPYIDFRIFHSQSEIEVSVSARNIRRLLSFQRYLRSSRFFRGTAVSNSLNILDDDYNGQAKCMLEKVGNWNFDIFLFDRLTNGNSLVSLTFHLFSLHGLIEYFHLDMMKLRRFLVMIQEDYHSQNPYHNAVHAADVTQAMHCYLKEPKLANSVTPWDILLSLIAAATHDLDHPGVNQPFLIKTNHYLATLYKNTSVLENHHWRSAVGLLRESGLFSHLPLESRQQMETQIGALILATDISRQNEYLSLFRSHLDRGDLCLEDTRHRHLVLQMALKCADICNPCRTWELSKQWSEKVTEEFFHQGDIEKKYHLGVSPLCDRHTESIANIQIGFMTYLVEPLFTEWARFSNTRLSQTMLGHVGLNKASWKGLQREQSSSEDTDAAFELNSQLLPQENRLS

[13] = molecular target: Phosphodiesterase 8 (Homo sapiens) (UniProt O95263+O60658); test: Inhibition of PDE8 (unknown origin) at 1 uM; format: protein assay
Sequence of Phosphodiesterase 8 (Homo sapiens) (O60658 whole entry, looked up): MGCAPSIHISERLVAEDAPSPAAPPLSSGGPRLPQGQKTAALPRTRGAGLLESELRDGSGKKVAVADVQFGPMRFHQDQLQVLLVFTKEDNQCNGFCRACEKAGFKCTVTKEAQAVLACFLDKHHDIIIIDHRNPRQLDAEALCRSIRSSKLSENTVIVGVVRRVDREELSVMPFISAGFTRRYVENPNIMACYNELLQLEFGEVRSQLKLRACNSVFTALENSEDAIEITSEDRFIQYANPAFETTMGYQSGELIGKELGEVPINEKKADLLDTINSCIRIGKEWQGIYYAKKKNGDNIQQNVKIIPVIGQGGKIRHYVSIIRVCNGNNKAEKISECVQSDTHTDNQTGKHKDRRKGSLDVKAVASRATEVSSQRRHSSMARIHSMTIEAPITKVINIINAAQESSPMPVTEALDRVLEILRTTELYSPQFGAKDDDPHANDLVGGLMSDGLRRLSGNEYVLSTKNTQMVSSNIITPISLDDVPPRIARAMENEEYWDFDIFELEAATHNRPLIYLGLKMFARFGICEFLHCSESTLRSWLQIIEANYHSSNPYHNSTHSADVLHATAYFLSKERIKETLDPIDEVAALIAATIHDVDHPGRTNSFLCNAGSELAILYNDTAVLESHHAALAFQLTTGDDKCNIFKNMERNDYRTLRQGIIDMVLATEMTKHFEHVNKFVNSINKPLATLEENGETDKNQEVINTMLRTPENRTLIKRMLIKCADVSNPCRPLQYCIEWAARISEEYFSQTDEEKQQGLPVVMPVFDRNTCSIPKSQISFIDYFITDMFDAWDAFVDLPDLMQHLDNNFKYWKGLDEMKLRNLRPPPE
Sequence of Phosphodiesterase 8 (Homo sapiens) (O95263 whole entry, looked up): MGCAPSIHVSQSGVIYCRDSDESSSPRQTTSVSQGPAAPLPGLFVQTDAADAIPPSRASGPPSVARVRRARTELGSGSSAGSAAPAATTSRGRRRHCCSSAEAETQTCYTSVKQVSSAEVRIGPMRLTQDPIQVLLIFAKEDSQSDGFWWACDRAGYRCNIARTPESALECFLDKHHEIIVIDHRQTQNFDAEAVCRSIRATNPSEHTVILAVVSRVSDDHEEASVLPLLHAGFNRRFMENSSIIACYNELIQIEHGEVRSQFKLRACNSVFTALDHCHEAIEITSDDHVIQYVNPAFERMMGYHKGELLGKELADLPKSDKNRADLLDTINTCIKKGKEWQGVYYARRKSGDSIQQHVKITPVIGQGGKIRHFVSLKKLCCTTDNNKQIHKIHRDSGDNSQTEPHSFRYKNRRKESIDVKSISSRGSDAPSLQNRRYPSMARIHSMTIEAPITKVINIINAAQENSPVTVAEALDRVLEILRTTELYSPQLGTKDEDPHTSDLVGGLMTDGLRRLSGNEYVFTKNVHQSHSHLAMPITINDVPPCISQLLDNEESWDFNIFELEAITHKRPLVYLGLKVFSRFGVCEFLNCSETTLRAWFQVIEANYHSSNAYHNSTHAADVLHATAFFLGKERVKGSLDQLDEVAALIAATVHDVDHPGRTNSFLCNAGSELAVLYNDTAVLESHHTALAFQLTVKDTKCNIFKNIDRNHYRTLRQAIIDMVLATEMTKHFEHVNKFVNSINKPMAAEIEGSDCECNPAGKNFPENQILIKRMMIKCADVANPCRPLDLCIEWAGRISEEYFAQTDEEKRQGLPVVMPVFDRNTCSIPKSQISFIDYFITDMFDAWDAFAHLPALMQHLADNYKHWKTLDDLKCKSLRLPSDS

[14] = molecular target: cAMP and cAMP-inhibited cGMP 3',5'-cyclic phosphodiesterase 10A (Homo sapiens) (UniProt Q9Y233); test: Inhibition of PDE10 (unknown origin) at 1 uM
Sequence of cAMP and cAMP-inhibited cGMP 3',5'-cyclic phosphodiesterase 10A (Homo sapiens) (Q9Y233 whole entry): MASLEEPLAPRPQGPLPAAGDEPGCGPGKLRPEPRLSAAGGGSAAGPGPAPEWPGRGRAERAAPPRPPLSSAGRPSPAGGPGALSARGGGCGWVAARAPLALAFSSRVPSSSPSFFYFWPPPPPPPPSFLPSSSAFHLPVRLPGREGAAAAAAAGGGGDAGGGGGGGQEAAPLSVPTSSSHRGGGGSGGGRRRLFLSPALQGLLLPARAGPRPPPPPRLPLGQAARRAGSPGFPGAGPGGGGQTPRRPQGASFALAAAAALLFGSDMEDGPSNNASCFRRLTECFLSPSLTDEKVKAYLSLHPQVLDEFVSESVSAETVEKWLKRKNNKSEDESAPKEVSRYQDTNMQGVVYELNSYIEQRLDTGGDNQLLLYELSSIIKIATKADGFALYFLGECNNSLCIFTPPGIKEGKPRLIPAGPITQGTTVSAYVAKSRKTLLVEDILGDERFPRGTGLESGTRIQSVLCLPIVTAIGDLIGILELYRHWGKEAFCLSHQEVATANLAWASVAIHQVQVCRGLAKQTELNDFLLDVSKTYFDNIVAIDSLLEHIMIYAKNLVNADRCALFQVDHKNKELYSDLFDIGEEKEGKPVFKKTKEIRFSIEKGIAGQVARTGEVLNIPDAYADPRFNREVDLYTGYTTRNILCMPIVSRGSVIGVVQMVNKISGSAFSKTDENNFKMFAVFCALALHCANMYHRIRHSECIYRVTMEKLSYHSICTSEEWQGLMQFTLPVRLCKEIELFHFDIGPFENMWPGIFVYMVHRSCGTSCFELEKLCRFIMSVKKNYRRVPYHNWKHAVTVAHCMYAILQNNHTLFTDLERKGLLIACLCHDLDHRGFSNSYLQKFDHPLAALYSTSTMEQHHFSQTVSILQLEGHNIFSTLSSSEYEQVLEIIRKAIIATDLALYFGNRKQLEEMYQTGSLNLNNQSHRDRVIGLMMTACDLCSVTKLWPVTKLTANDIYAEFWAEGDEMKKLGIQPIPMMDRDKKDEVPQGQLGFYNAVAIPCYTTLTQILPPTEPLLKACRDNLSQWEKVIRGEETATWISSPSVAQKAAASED

[15] = molecular target: Dual 3',5'-cyclic-AMP and -GMP phosphodiesterase 11A (Homo sapiens) (UniProt Q9HCR9); test: Inhibition of PDE11 (unknown origin) at 1 uM
[16] = Solubility of the compound in 0.067 M phosphate buffer at pH 7.4; format: physicochemical
Method in brief: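 Compound shaken in 0.067 M phosphate buffer, pH 7.4, for 24 h at room temperature; after centrifugation, supernatant concentration determined by HPLC.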

[17] = Solubility of the compound in 20 % hydroxypropyl-beta-cyclodextrin in water after 1 hr at room temperature; format: physicochemical
Method in brief: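 Compound shaken in the vehicle for 1 h at room temperature, centrifuged, and the supernatant concentration determined by HPLC.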

[18] = Solubility of the compound in medium chain triglyceride; format: physicochemical
Method in brief: (§1)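 Compound shaken in each vehicle for 24 h at room temperature, centrifuged, and the supernatant concentration determined by HPLC.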

[19] = Solubility of the compound in propylene glycol; format: physicochemical; method in brief: as §1
[20] = Solubility of the compound in propylene glycol-water at 25:75 ratio after 24 hrs at room temperature; format: physicochemical; details: propylene glycol-water 25:75; method in brief: as §1
[21] = Solubility of the compound in propylene glycol-water at 50:50 ratio after 24 hrs at room temperature; format: physicochemical; details: propylene glycol-water 50:50; method in brief: as §1
[22] = Solubility of the compound in propylene glycol-water at 75:25 ratio after 24 hrs at room temperature; format: physicochemical; details: propylene glycol-water 75:25; method in brief: as §1
[23] = Toxicity in iv dosed ferret assessed as emesis measured up to 2 hrs post dose; format: organism-based, Mustela putorius furo; details: in vivo
Method in brief: (§2)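 Ferrets dosed iv at 0.03–1.0 mg/kg alongside vehicle groups, then observed for 2 h. Recorded: emetic episodes and prodromic signs of nausea, number of animals retching and vomiting, latency to first retch and vomit, and counts of retches and vomits.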

[24] = Toxicity in iv dosed ferret assessed as signs of nausea measured up to 2 hrs post dose; format: organism-based, Mustela putorius furo; details: in vivo; method in brief: as §2
[25] = Cmax in human at 2.5 mg/g cream administered as single topical dose up to 7 % body surface area; format: ADME, organism-based; set-up: dose 2.5 mg/g; details: in vivo, 2500 mg/kg
Method in brief: (§3)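 Healthy subjects, n = 6 per group, each given a single cutaneous dose of 2.5 mg/g cream. Treated body surface area was escalated (7, 14, 30, 53%) while the amount of cream per cm² was held constant. Plasma Cmax and AUC0–48h are reported as geometric means.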

[26] = AUC (0 to 48 hrs) in human at 2.5 mg/g cream administered as single topical dose up to 7 % body surface area; format: ADME, organism-based; set-up: dose 2.5 mg/g, time < 48 hr; details: plasma, 2500 mg/kg; method in brief: as §3
[27] = Cmax in human at 2.5 mg/g cream administered as single topical dose up to 14 % body surface area; format: ADME, organism-based; set-up: dose 2.5 mg/g; details: in vivo, 2500 mg/kg; method in brief: as §3
[28] = AUC (0 to 48 hrs) in human at 2.5 mg/g cream administered as single topical dose up to 14 % body surface area; format: ADME, organism-based; set-up: time < 48 hr, dose 2.5 mg/g; details: plasma, 2500 mg/kg; method in brief: as §3
[29] = Cmax in human at 2.5 mg/g cream administered as single topical dose up to 30 % body surface area; format: ADME, organism-based; set-up: dose 2.5 mg/g; details: in vivo, 2500 mg/kg; method in brief: as §3
[30] = AUC (0 to 48 hrs) in human at 2.5 mg/g cream administered as single topical dose up to 30 % body surface area; format: ADME, organism-based; set-up: time < 48 hr, dose 2.5 mg/g; details: plasma, 2500 mg/kg; method in brief: as §3
[31] = Cmax in human at 2.5 mg/g cream administered as single topical dose up to 53 % body surface area; format: ADME, organism-based; set-up: dose 2.5 mg/g; details: in vivo, 2500 mg/kg; method in brief: as §3
[32] = AUC (0 to 48 hrs) in human at 2.5 mg/g cream administered as single topical dose up to 53 % body surface area; format: ADME, organism-based; set-up: time < 48 hr, dose 2.5 mg/g; details: plasma, 2500 mg/kg; method in brief: as §3
Homo sapiens = test: Toxicity in human assessed as emesis at 2.5 mg/g cream administered as single topical dose up to 7 to 53 % body surface area; format: organism-based; details: in vivo, topical_or_ocular
Method in brief: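 First-in-man safety, tolerability and pharmacokinetic study with single ascending and multiple cutaneous doses of 2.5 mg/g cream. Dose was escalated by enlarging the treated body surface area up to 53%, and emesis cases were recorded.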

[33] = Genotoxicity in p53 competent human TK6 cells after 24 hrs by GreenScreen HC assay; format: toxicity, cell-based; details: tk6, 24 h

Compound: COc1ccc(C(=O)Cc2c(Cl)cncc2Cl)c(OCCCc2ccccc2)c1OC
- IC50 [1]: 45 nM
- IC50 (PBMC): 230 nM

Compound: COc1ccc(C(=O)Nc2c(Cl)cncc2Cl)c(OC)c1OC
- IC50 [1]: 3790 nM
- IC50 (PBMC): > 5000 nM

Compound: CCCCC(=O)O[C@]1(C(=O)CO)[C@@H](C)C[C@H]2[C@@H]3CCC4=CC(=O)C=C[C@]4(C)[C@@]3(F)[C@@H](O)C[C@@]21C [BETAMETHASONE VALERATE]
- inhibition (INH) (Mus musculus [2]): 75%

Compound: Nc1nc2c([nH]1)c(=O)n(CC1CC1)c(=O)n2CC1CC1 [CIPAMFYLLINE]
- Activity (Mustela putorius furo): Toxic

Compound: COc1ccc(C(=O)Cc2c(Cl)cncc2Cl)c(OCCc2ccc(O)cc2)c1OC
- IC50 [1]: 8 nM
- IC50 (PBMC): 30 nM

Compound: COc1ccc(C(=O)Cc2c(Cl)cncc2Cl)c(OC)c1OCC1CC1
- IC50 [1]: 212 nM
- IC50 (PBMC): 564 nM

Compound: CCCNC(=O)COc1c(C(=O)Cc2c(Cl)cncc2Cl)ccc(OC)c1OC
- IC50 [1]: 5 nM
- IC50 (PBMC): 16 nM
- inhibition (Mus musculus [3]): Dose-dependent effect
- inhibition (INH) (Mus musculus [4]): 33%
- inhibition (INH) (Mus musculus [5]): 91%
- inhibition (INH) (Mus musculus [6]): 100%
- inhibition [7]: < 10%
- inhibition [8]: < 10%
- inhibition [9]: < 10%
- inhibition [10]: < 10%
- inhibition [11]: < 10%
- inhibition [12]: < 10%
- inhibition [13]: < 10%
- inhibition [14]: < 10%
- inhibition [15]: < 10%
- solubility [16]: 14 µg/mL (≈ 0.0317 mM)
- solubility at 1 h [17]: 220 µg/mL (≈ 0.499 mM)
- solubility [18]: 6700 µg/mL (≈ 15.2 mM)
- solubility [19]: 24000 µg/mL (≈ 54.4 mM)
- solubility at 24 h [20]: 135 µg/mL
- solubility at 24 h [21]: 1300 µg/mL
- solubility at 24 h [22]: 5600 µg/mL
- MTD at 2 h [23]: 1 mg/kg
- MTD at 2 h [24]: 1 mg/kg
- Cmax [25]: 0.279 ng/mL
- AUC(0-t) at 48 h [26]: 5.45 ng·h/mL
- Cmax [27]: 0.754 ng/mL
- AUC(0-t) at 48 h [28]: 14.9 ng·h/mL
- Cmax [29]: 2.39 ng/mL
- AUC(0-t) at 48 h [30]: 49.2 ng·h/mL
- Cmax [31]: 5.07 ng/mL
- AUC(0-t) at 48 h [32]: 100 ng·h/mL
- Activity (Homo sapiens): Non-toxic

Compound: COc1ccc(C(=O)Cc2c(Cl)cncc2Cl)c(OCC(=O)O)c1OC
- IC50 [1]: 3760 nM
- IC50 (PBMC): > 10000 nM
- inhibition [7]: < 10%
- inhibition [8]: < 10%
- inhibition [9]: < 10%
- inhibition [10]: < 10%
- inhibition [11]: < 10%
- inhibition [12]: < 10%
- inhibition [13]: < 10%
- inhibition [14]: < 10%
- inhibition [15]: < 10%

Compound: COc1ccc(C(=O)Cc2c(Cl)cncc2Cl)c(OCC(N)=O)c1OC
- IC50 [1]: 20 nM
- IC50 (PBMC): 55 nM

Compound: COc1ccc(C(=O)Cc2c(Cl)cncc2Cl)c(OC)c1OC1CCCC1
- IC50 [1]: 2010 nM
- IC50 (PBMC): 9470 nM

Compound: COc1ccc(C(=O)Cc2c(Cl)c[n+]([O-])cc2Cl)c(OCC(=O)NCc2ccccc2)c1OC
- IC50 [1]: 5 nM
- IC50 (PBMC): 11 nM

Compound: COCCNC(=O)COc1c(C(=O)Cc2c(Cl)cncc2Cl)ccc(OC)c1OC
- IC50 [1]: 13 nM
- IC50 (PBMC): 17 nM
- Activity [33]: Non-toxic

Compound: COc1ccc(C(=O)Nc2c(Cl)cncc2Cl)cc1OC
- IC50 [1]: 17 nM
- IC50 (PBMC): 19 nM
